According to article PMC11348278 (Proceedings of the National Academy of Sciences of the …, 2024):

Key:
[1] = system: L444P/L444P Gaucher patient fibroblasts; assay: CellTiter-Glo ATP-based viability assay, patient fibroblasts; format: cell-based, human; details: 72 h
Method in brief: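 Viability by ATP content: fibroblasts seeded at 10,000 cells/well, attached overnight, then treated for 72 h in DMSO (final 0.1%). CellTiter-Glo added per the manufacturer's instructions; luminescence-based ATP read-out.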

[2] = system: L444P/L444P GCase; assay: GCase lysed cell assay; format: cell-based, human; details: L444P/L444P fibroblasts, 72 h; for improvement of GCase activity, compound alone: individual treatment (Fig. 5B)
[3] = target: isolated recombinant PIKfyve (Homo sapiens, UniProt Q9Y2I7); assay: DiscoveRX KINOMEScan for PIKfyve; format: binding
[4] = system: ISR and KEGG lysosome pathway genes; format: cell-based, human; details: L444P fibroblasts, 24 h; A16 500 nM, A18 1 µM, Apilimod 50 nM
[5] = system: L444P/L444P Gaucher patient fibroblasts; assay: Nuclear stain cell toxicity/viability; format: cell-based, human; details: 72 h, 2.5 µM A16 / 10 µM A18
Method in brief: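 Toxicity by nuclear stains: fibroblasts at 10,000 cells/well, attached overnight, then treated for 72 h in DMSO (final 0.1%). Stained with Hoechst and SYTOX Orange per the manufacturer's instructions.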

[6] = system: U251 cells; assay: PIKfyve-related vacuolization, brightfield microscopy of U251 cells; format: cell-based, human; details: high concentrations
Method in brief: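 U251 cells plated at 25,000 cells/well, attached overnight, then treated for 24 h in DMSO (final 0.1%). Vacuolization observed by brightfield microscopy.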

[7] = system: integrated stress response (eIF2B); details: read-out: IC50 (reversal of ISR effects); cited from earlier work
[8] = placebo-controlled trials; cited from earlier work

isolated recombinant PIKfyve, sequence (Q9Y2I7 whole entry): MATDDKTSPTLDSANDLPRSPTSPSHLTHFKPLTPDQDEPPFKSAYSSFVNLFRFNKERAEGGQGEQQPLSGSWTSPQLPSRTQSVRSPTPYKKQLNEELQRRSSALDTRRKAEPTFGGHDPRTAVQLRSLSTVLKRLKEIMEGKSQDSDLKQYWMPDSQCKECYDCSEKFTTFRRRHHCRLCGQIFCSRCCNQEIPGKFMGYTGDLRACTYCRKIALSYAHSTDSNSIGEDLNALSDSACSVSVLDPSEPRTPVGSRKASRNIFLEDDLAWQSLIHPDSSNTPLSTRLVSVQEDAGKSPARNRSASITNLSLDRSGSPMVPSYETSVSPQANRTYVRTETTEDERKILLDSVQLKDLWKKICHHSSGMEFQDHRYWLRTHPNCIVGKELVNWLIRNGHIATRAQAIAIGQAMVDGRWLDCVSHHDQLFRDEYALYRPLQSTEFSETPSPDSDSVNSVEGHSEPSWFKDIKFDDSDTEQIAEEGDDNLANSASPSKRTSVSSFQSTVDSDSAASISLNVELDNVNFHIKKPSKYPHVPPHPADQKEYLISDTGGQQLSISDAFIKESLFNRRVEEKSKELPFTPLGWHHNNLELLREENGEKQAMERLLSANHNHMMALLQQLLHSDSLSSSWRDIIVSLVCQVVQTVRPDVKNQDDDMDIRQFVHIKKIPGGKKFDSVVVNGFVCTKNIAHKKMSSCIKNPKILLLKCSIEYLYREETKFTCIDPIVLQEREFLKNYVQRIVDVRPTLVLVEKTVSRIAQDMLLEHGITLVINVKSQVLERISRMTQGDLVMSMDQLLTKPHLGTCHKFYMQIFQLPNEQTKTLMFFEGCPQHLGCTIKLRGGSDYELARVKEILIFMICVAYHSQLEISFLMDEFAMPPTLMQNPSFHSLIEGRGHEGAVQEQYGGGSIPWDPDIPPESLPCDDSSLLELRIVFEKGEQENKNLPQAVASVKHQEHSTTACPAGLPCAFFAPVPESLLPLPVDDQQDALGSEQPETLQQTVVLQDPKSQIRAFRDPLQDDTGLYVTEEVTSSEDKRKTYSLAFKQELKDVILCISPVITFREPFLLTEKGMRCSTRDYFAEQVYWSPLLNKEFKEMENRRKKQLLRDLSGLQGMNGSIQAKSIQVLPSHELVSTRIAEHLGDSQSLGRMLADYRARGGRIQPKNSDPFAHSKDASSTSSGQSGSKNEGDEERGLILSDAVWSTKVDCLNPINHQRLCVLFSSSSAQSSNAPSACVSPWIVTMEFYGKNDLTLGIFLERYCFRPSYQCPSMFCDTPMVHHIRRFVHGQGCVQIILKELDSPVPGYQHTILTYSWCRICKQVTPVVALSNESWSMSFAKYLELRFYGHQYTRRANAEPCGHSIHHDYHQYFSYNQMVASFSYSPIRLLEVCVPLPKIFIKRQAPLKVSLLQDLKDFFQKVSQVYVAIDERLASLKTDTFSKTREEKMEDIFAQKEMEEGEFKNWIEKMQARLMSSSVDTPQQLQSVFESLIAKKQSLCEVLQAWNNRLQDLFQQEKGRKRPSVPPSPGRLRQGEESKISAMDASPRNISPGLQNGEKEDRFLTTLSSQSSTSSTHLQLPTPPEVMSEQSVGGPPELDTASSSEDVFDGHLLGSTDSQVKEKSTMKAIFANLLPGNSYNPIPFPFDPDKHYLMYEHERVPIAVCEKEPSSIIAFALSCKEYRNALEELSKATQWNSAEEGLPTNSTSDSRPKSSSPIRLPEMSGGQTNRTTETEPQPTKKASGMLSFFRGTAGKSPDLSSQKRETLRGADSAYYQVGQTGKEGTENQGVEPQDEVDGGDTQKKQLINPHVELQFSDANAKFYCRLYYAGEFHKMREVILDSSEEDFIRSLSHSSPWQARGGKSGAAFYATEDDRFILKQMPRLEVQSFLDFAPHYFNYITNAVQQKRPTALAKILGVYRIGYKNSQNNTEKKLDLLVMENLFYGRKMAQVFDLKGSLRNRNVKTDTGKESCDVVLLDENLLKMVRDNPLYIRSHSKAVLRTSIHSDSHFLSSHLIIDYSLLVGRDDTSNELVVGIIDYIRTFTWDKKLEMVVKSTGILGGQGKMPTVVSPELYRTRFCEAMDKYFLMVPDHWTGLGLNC

With c1ccc2c(-c3nn4c(-c5ccncc5)nnc4s3)c[nH]c2c1 [A16] the “cell viability (CellTiter-Glo ATP-based)” value [1] was “above vehicle treatment”, the “increase of GCase activity, cotreatment with ISRIB (observed)” value ([2]; A16 + ISRIB (Fig. 5B)) was ~ 100% and the “improvement of GCase activity, compound alone” value [2] was ~ 70%. The Kd [3] was under 0.17 nM, the “ISR activation by RNAseq-based transcriptional changes” value [4] was “do not see RNAseq-based transcriptional changes” and the “cell toxicity (Hoechst and Sytox Orange staining)” value [5] was “minimal cell toxicity”. For the same compound, the vacuolization phenotype [6] was “vacuolization phenotype”.
With Ic1ccc(Nc2nc(NCCN3CCOCC3)nc(N3CCOCC3)n2)cc1 [A18] the “cell viability (CellTiter-Glo ATP-based)” value [1] was “above vehicle treatment”, the “ISR activation by RNAseq-based transcriptional changes” value [4] was “do not see RNAseq-based transcriptional changes” and the “cell toxicity (Hoechst and Sytox Orange staining)” value [5] was “minimal cell toxicity”. The vacuolization phenotype [6] was “vacuolization phenotype”.
For O=C(COc1ccc(Cl)cc1)NC1CCC(NC(=O)COc2ccc(Cl)cc2)CC1 (stereo not shown) [ISRIB, reference compound], the “improvement of GCase activity, compound alone” value [2] is given as ~ 10% and the IC50 [7] is given as 5 nM.
For Cc1cccc(/C=N/Nc2cc(N3CCOCC3)nc(OCCc3ccccn3)n2)c1 [Apilimod], the “efficacy in autoimmune disorders (Crohn's Disease, Rheumatoid Arthritis)” value [8] is given as “failed to show any efficacy”, the “safety and pharmacokinetic profiles” value [8] is given as “favorable safety and pharmacokinetic profiles” and the “ISR activation by RNAseq-based transcriptional changes” value [4] is given as “do not see RNAseq-based transcriptional changes”.
